Test results reported in PMC3674282 (Nature Communications, 2013).
Changes are numbered by the printed parent chain.

Experiments:
Ac-AChBP [1] = target: T1, Ac-AChBP (Aplysia californica, UniProt Q8WSF8); assay: equilibrium titration of binding sites by tryptophan fluorescence quenching; details: Ac-AChBP 20 μM binding sites
T1 sequence (Q8WSF8 20-236): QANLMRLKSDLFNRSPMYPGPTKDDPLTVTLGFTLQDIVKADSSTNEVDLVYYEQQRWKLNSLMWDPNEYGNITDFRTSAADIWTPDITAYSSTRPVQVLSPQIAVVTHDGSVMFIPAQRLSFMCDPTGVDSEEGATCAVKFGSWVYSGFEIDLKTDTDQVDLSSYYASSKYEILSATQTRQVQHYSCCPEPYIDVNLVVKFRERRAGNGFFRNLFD
Method in brief: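 Ac-AChBP (20 μM in binding sites) was titrated with rising test compound until quenching fell below 8%. Tryptophan emission was read at 340 nm with excitation at 280 nm. Stoichiometry came from a straight line fitted through the average of the plateau points.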

Ac-AChBP [2] = target: T1, Ac-AChBP; assay: affinity by tryptophan fluorescence quenching; format: binding
Method in brief: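 Untagged wild-type Ac-AChBP, purified from Sf21 insect cells, at 1 μM in binding sites, equilibrated with a dilution series of test compound for 1 h. Tryptophan fluorescence read on a plate reader: excitation 280 nm, emission 340 nm (slit 8 nm). Data normalised and pKi obtained by fitting a sigmoidal dose–response curve.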

Ac-AChBP [3] = target: T1, Ac-AChBP; assay: titration of AO with Ac-AChBP by AO fluorescence quenching; format: binding; details: AO 100 μM titrated with Ac-AChBP, absence of nicotine
Method in brief: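 Test compound at 100 μM was titrated with increasing Ac-AChBP. Its own fluorescence was monitored with excitation at 495 nm and emission at 525 nm (slit 10 nm). A competition arm, where indicated, included 1 mM nicotine.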

Ac-AChBP [4] = target: T1, Ac-AChBP; assay: isothermal titration calorimetry; format: binding; details: 25°, PBS
Method in brief: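 The protein was dialysed into PBS and the test compound was dissolved in the same buffer. Titrations ran on a VP-ITC microcalorimeter at 25°. Heat of dilution from ligand titrated into buffer alone was subtracted as background. Data were fitted by non-linear least squares to a one-set-of-sites model.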

human α7 nAChRs = human α7 nAChRs (Homo sapiens, UniProt P36544); assay: electrophysiology on Xenopus oocytes expressing human α7 nAChR; format: cell-based
Sequence of human α7 nAChRs (P36544 23-502): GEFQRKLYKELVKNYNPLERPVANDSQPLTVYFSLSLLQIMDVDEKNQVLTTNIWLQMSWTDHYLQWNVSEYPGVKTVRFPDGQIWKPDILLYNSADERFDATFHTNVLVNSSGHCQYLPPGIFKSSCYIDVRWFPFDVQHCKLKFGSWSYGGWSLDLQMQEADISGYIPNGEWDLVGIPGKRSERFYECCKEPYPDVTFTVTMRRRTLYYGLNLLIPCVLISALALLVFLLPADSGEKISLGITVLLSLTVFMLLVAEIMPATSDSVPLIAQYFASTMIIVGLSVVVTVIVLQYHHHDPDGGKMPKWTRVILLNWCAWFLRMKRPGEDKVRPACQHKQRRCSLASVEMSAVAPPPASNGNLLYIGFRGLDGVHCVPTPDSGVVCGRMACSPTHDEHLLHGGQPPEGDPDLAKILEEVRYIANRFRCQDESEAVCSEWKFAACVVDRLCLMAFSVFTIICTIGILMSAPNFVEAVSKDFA

solubility = format: physicochemical; details: in words
Ac-AChBP [5] = target: T1, Ac-AChBP; assay: biochemical; format: binding
human α7 nAChR = human α7 nAChR (Homo sapiens, UniProt P36544); assay: radioligand displacement; format: binding
Sequence of human α7 nAChR (P36544 23-502): as above
Method in brief: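 SH-SY5Y neuroblastoma cells expressing human α7 nAChR were washed three times, stored as frozen pellets at −80 °C, then resuspended in ice-cold buffer and sonicated. Incubation used PBS/20 mM Tris pH 7.4/0.05% Tween, test compound at 10−3–10−11 M and [3H]MLA at 2 nM final, for 1.5 h at room temperature with shaking and protected from light. Bound label was collected on PEI-pretreated GF/C filters, washed with ice-cold 50 mM Tris pH 7.4 and counted. Curves were fitted by non-linear least squares; mean±s.e.m. of ≥3 independent experiments.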

Ac-AChBP Y186A = target: T2, Ac-AChBP Y186A (Aplysia californica, UniProt Q8WSF8, Y205A); assay: radioligand displacement on mutant Ac-AChBP Y186A; format: binding; details: Y186 mutated to alanine
T2 sequence (Q8WSF8 20-236 Y205A): T1 sequence (Q8WSF8 20-236) with Y186A

Ac-AChBP Y193A = target: T3, Ac-AChBP Y193A (Aplysia californica, UniProt Q8WSF8, Y212A); assay: radioligand displacement on mutant Ac-AChBP Y193A; format: binding; details: Y193 mutated to alanine
T3 sequence (Q8WSF8 20-236 Y212A): T1 sequence (Q8WSF8 20-236) with Y193A

Nc1nc(-c2ccccn2)cc2ccccc12 [compound 2, 1-Amino-3-(2-pyridyl)isoquinoline]
stoichiometric ratio ligand/AChBP (ligands per protomer/binding site) (Ac-AChBP [1]): multiple copies

CN(C)c1ccc2cc3ccc(N(C)C)cc3nc2c1 [AO, acridine orange]
Ki (Ac-AChBP [2]): 1.58 µM
stoichiometric ratio at which Ac-AChBP quenched AO fluorescence (Ac-AChBP [3]): 0.3
stoichiometric ratio (n) by ITC (Ac-AChBP [4]; 0.5 mM ligand into 20 μM Ac-AChBP): 3–4
Kd (Ac-AChBP [4]; Kd by ITC): 1.86 µM
IC50 (human α7 nAChRs): 7.3 µM
solubility (solubility): highly soluble

Nc1nc(-c2cccnc2)cc2ccccc12 [compound 3, 1-Amino-3-(3-pyridyl)isoquinoline]
stoichiometric ratio ligand/AChBP (ligands per protomer/binding site) (Ac-AChBP [1]): multiple copies

Cc1cc(C)nc(C(=N)Nc2nc(-c3ccccn3)cc3ccccc23)n1 [VUF9432, 4,6-dimethyl-N-(3-(pyridin-2-yl)isoquinoline-1-yl)-pyrimidine-2-carboximidamide]
Ki (Ac-AChBP [5]): 11 µM
pKi for α7 nAChR (human α7 nAChR; [3H]MLA displacement, radioligand not fully displaced): around five
displacement of [3H]MLA at the highest concentration tested (human α7 nAChR; highest concentration tested): not fully displaced
affinity for Ac-AChBP Y186A mutant (Ac-AChBP Y186A): loss of affinity
affinity for Ac-AChBP Y193A mutant (Ac-AChBP Y193A): loss of affinity
stoichiometric ratio ligand/AChBP (ligands per protomer/binding site) (Ac-AChBP [1]): three
effect on α7 nAChR expressed in oocytes (human α7 nAChRs; data not shown): did not observe any effect
solubility (solubility): not very soluble
